# High-throughput results (PubChem BioAssay)
# NPY1 pot ag – human NPY-Y1 potentiation or agonism, primary screen | P25929 | NPY-Y1 expressing cells, potentiator/agonist activation | activation, % at 3.6 µM | actives 0.37% (n = 220,000) | AID 1304; in the data active = activation above about 33%, passing the limit was not always enough;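 also: cells stimulated with NPY at EC10 then isoproterenol at EC100; 0% = low agonist plus stimulus and 100% = saturating agonist plus stimulus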
# NPY-Y2 antag – NPY-Y2 (human) receptor antagonism; P49146; NPY-Y2 expressing cells, antagonist mode; inhibition, % at 2.7 µM; actives 0.99% (n = 140,000); AID 793; in the data active = inhibition above about 17%;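 also: 0% = vehicle with agonist challenge and 100% = reference antagonist with challenge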
# Target sequence (P49146 whole entry, looked up): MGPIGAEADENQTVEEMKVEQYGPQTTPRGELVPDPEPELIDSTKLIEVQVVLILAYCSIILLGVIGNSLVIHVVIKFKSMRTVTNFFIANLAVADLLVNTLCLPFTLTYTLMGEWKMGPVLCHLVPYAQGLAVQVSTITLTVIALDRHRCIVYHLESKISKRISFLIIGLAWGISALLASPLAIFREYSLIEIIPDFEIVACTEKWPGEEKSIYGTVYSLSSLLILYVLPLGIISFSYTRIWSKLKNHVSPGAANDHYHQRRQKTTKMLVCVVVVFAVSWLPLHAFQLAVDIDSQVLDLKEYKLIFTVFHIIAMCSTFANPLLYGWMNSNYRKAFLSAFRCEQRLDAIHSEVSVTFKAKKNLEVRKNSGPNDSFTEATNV
# NPY2 pot ag – potentiates or activates human NPY-Y2 receptor. activation, % at 3.6 µM. actives 0.45% (n = 220,000). cells expressing NPY-Y2, potentiator/agonist read-out. P49146. AID 1359; in the data active = activation above about 27%;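 also: cells stimulated with NPY near EC25 plus isoproterenol at EC100; 0% = vehicle plus submaximal agonist and 100% = vehicle plus saturating agonist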
# PGE2 EP2 inh – inhibitors of human EP2 prostaglandin E2 receptor; actives 0.52% (n = 260,000); AID 1422; C6 glioma cells expressing human EP2, cAMP TR-FRET; cells stimulated with saturating PGE2; inhibition, % at 25 µM;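 active = percent inhibition above 40 after rounding to a whole number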;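 also: rat C6 glioma host cells with rolipram phosphodiesterase inhibitor present; the protocol text gives 20 µM as final concentration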
# Target sequence (P43116 whole entry, looked up): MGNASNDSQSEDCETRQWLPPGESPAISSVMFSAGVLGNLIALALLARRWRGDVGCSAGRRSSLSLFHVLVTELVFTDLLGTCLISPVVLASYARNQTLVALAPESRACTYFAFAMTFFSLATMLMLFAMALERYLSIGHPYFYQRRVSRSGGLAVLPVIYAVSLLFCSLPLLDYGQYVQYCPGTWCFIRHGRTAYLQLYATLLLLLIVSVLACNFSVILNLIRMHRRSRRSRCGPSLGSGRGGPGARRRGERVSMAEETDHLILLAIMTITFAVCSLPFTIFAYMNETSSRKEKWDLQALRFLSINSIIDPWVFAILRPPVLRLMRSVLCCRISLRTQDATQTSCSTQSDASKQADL
# EP2 modulator – EP2 receptor (human) modulation; P43116; EP2-expressing cells, cAMP HTRF FRET, PGE2 co-stimulation; induction, % at 25 µM; actives 0.83% (n = 260,000); AID 940;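 active = compounds whose cAMP rise, as percent of the full-agonist control response, exceeds 60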;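 also: rat C6 glioma line stably carrying human EP2 under a CMV promoter; the protocol text gives 20 µM as final concentration; 100% = response of wells given 1 µM PGE2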
# NPY Y1 blocker – NPY-Y1 (human) receptor antagonism; inhibition, % at 3.6 µM; actives 1% (n = 200,000); HEK293-CNG Y1 cells, membrane potential fluorescence; NPY at EC95, then isoproterenol;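 active = inhibition above the campaign mean inhibition of all tested compounds plus 3 SD, cut at about 20% in these data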;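 also: 0% = DMSO wells given NPY plus isoproterenol and 100% = isoproterenol alone without NPY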
#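 material = HEK293 cells with Y1 receptor plus CNG channel | also added = NPY 25 nM then isoproterenol 1 µM plus Ro 20-1724 25 µM | schedule = dye 3 h, compound 60 min room temperature, stimulation 45 min | measured by = membrane potential fluorescence | benchmarks = high control isoproterenol alone, low control NPY with isoproterenol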
# Active calls of the source: *; nt = no result given. In the library only some 2.8% were active in any assay of this set; here they are far more common.
SMILES,NPY1 pot ag,NPY-Y2 antag,NPY2 pot ag,PGE2 EP2 inh,EP2 modulator,NPY Y1 blocker
Cc1cccc2cc(C(c3nnnn3Cc3ccccc3)N3CCc4ccccc43)c(=O)[nH]c12 (centres undefined),nt,nt,nt,7.0,95.3*,nt
CCCCCCNC(=O)c1cc(-c2ccco2)nc2ccccc12,-149.4,66.0*,-122.8,11.0,-14.0,57.1*
CCN1CCN(c2ccc(NC(=O)c3ccccc3F)cc2)CC1,nt,nt,nt,59.5*,-41.3,nt
Cc1ccc(N(CC(=O)NCCc2ccc(F)cc2)S(=O)(=O)c2ccc(Cl)c([N+](=O)[O-])c2)c(C)c1,67.8*,-4.6,38.8*,9.8,23.2,-8.1
CCCCCc1ccc(-c2ccc(/C=C/C(=O)O)cc2)nc1,-2.5,4.2,-2.6,4.6,62.4*,-1.3
O=C(c1ncoc1-c1ccc(F)cc1)N1CCN(c2ccccc2F)CC1,nt,nt,nt,nt,-83.4,nt
CCOC(=O)c1cnc2ccc(OCC)cc2c1N1CCN(c2ccccc2)CC1,-36.2,17.4*,-28.5,4.9,18.4,29.3*
CCOc1ccc(C(=O)Nc2ccc(N3CCN(C(=O)c4cccs4)CC3)cc2)cc1,nt,nt,nt,5.7,17.8,nt
CC(C)Cn1cnc2c(c(-c3ccccc3)c(-c3ccccc3)n2Cc2ccco2)c1=N,3.6,76.2*,3.0,24.2,-39.2,40.2*
Cc1ccccc1CSc1nnc(-c2cccs2)n1Cc1ccco1,-4.5,24.2*,-6.9,3.4,14.5,22.7*
CCOC(Cn1c(SCc2cc(C(C)=O)ccc2OC)nc2ccccc2c1=O)OCC,-7.4,1.2,-6.5,30.2,18.8,3.1
Cc1cc(C)c2c(NCc3cccs3)n[nH]c2n1,nt,nt,nt,8.5,-28.3,nt
CCc1nc(NC2CCCCC2)c(C#N)c2c1COC(C)(C)C2,-34.6,3.1,-32.4,7.5,62.2*,4.0
CC(=O)Nc1cccc(NC(=O)CSc2ncc(-c3ccc(Cl)cc3)n2Cc2ccco2)c1,18.5,2.8,14.7,41.4*,-7.6,-1.0
CC(C)=CCc1c(O)c(CC=C(C)C)c2c(c1O)-c1cc(O)c(O)cc1CC2,nt,nt,nt,54.2*,nt,nt
CCc1cc2c(oc(=O)c3ccccc32)c(CN2CCOCC2)c1O,nt,nt,nt,20.8,36.3,nt
CC1CCN(CCCOc2ccc(OCc3ccccc3)cc2)CC1,-42.2,22.5*,-10.7,35.5,-26.3,23.9*
COc1ccc(CC(=O)NNC(=O)COc2ccc3ccccc3c2)cc1,1.5,8.2,-9.7,102.8*,-76.7,9.9
C/C(CCN1CCCCc2nc(C)c(C)cc21)=N\O[C@@H](C)CN1CCCCc2nc(C)c(C)cc21,-42.7,11.4,-5.2,nt,7.5,6.2
CC(=O)N1CCc2nc3sc(C(=O)NCc4ccccc4)c(N)c3c(C(F)(F)F)c2C1,nt,nt,nt,12.6,-2.0,nt
O=c1c2ccccc2nc(-c2cccs2)n1-c1cccc2ccccc12,4.7,1.7,15.4,10.4,62.4*,-1.5
COc1cc(C(=O)N2CCC(n3nnc4cc(C)ccc43)CC2)cc(OC)c1OC,nt,nt,nt,10.0,18.9,nt
C/C(=N\Nc1cccc(Cl)c1)c1ccncc1,39.0*,nt,39.8*,11.8,-7.1,-12.3
Cc1cc(C)c(OCC(=O)N2N=C(c3ccncc3)CC2(O)C(F)(F)F)c(C)c1 (centres undefined),nt,nt,nt,12.1,-4.8,nt
C=CCn1c(SCC(=O)Nc2cc(C)on2)nc2sc(C)c(C)c2c1=O,-3.0,0.5,4.0,nt,10.4,-0.6
SMILES,NPY1 pot ag,NPY-Y2 antag,NPY2 pot ag,PGE2 EP2 inh,EP2 modulator,NPY Y1 blocker
O=C(CN1CCCC1)Nc1ccccc1C(=O)c1ccccc1,-0.8,nt,8.4,5.8,2.7,nt
COc1cc(S(=O)(=O)n2cnc(C)c2)ccc1Br,0.6,nt,-2.4,7.3,8.1,1.7
CC(=O)N(Cc1ccco1)C1(C(=O)NC2CCCCC2)CCCCC1,18.8,5.3,-2.8,8.6,3.5,10.4
COc1cc2cc(CN(Cc3ccccc3)C(=O)c3cccs3)c(=O)[nH]c2cc1OC,nt,nt,nt,10.1,-3.8,nt
c1ccc(Cc2cc3ccccc3nc2SCCN2CCOCC2)cc1,nt,nt,nt,14.4,47.9,nt
O=C(c1ccccn1)C1CCN(C(=O)CCN2CCCC2)CC1,nt,nt,nt,4.1,10.3,nt
CN(C)C[C@H]1CCC2=C(C1=O)C(c1ccc(Cl)c(Cl)c1)C1=C(CC[C@H](CN(C)C)C1=O)O2,nt,nt,nt,54.8*,-11.9,nt
Cc1cc(NC(=O)CSc2nc3c(c(-c4cccnc4)c2C#N)CCC3)no1,-18.0,3.4,-13.6,49.2*,30.8,0.2
O=C(NCc1ccccc1)c1ccc(=O)[nH]n1,3.5,-0.2,4.1,7.2,13.7,-0.3
O=C1CCC(C(=O)N(Cc2ccco2)C2(C(=O)NC3CCCC3)CCCCC2)N1 (centres undefined),-26.0,23.2*,6.0,7.7,9.2,21.7*
O=[N+]([O-])c1ccc(NN=C2c3ccccc3Cc3ccccc32)c([N+](=O)[O-])c1,nt,nt,nt,44.2*,24.1,nt
Cc1ccc(S(=O)(=O)O/N=C2\CCCc3ccccc32)cc1,-8.2,2.0,-1.0,10.6,16.5,4.2
OC1(c2ccc(F)cc2)CN(c2ccccc2)C2=[N+]1CCS2 (centres undefined),108.2*,5.5,92.5*,7.8,10.4,4.7
O=C(CSc1nnc(-c2ccc(Cl)cc2)n1Cc1ccco1)NCc1ccc2c(c1)OCO2,-24.1,40.9*,-17.6,16.1,41.6,41.9*
CC(CCc1ccccc1)NCC(O)c1ccc(O)c(C(N)=O)c1 (centres undefined),116.5*,0.7,103.2*,10.2,14.1,-14.2
O=C(Cn1nc(-c2cccc3ncccc23)oc1=O)N1CCCCC1,nt,nt,nt,9.1,-9.4,nt
O=C(/C=C/c1ccc(Cl)cc1)N1CCN(c2ccc(Cl)cc2[N+](=O)[O-])CC1,-15.3,7.8,-4.4,10.9,-3.3,20.5*
O=S(=O)(N/N=C/c1ccc2c(c1)OCCO2)c1ccc(Cl)cc1,1.2,12.5,-19.7,6.1,-29.4,3.5
Cc1cc(C)c(NC(=O)COc2ccc(N3CC(C(N)=O)CC3=O)cc2)c(C)c1 (centres undefined),nt,nt,nt,11.4,3.3,nt
CS(=O)(=O)c1ccccc1C(=O)Nc1nc2ccccc2[nH]1,14.3,nt,6.8,108.5*,-1.7,nt
O=C(C1CC(=O)N(c2ccccc2F)C1)N1CCC(O)(c2ccccn2)CC1 (centres undefined),nt,nt,nt,5.3,-25.6,nt
CCCN(CC(=O)Nc1c(C)cccc1CC)C(=O)SCC,-26.5,18.1*,-3.3,12.6,22.1,19.4
O=C1NCCOc2ccc(S(=O)(=O)NCc3ccco3)cc21,nt,nt,nt,5.3,0.3,nt
CCC(c1nnnn1CCOC)N(Cc1cc2c(C)cc(C)cc2[nH]c1=O)C1CCCC1 (centres undefined),nt,nt,nt,5.7,-8.7,nt
CN(C)S(=O)(=O)c1cccc(NC(=O)c2ccncc2)c1,5.3,0.9,-3.5,5.5,-27.9,0.5
CN(CCO)c1cc(N2CCCCC2)c2nonc2c1[N+](=O)[O-],4.5,nt,-4.5,7.4,-21.8,4.7
